Data reported in ChEMBL document CHEMBL4610103, “Oleanane Triterpenoids from the Leaves of Gymnema inodorum and Their Insulin Mimetic Activities” (J Nat Prod, 2020).
Calls of active or inactive are those of the source.

Assays:
Format in all cases: functional, cell-based
3T3-L1 [1] = assay: Induction of glucose uptake in mouse 3T3L1 cells assessed as increase in 2-NBDG uptake at 20 uM after 1 hr by fluorescence microscopy
Summary of the method: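 Differentiated 3T3-L1 adipocytes treated with 20 μM compound in the presence of 2-NBDG. Green fluorescence inside cells was imaged by fluorescence microscopy to follow 2-NBDG transport. Signals expressed as means ± SD (n = 3). DMSO negative control; insulin positive control.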

3T3-L1 [2] = assay: Induction of glucose uptake in mouse 3T3L1 cells assessed as increase in 2-NBDG uptake after 1 hr by fluorescence method
Summary of the method: (§1)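 Differentiated 3T3-L1 adipocytes switched to glucose-free medium containing 100 nM insulin, test compounds (20 μM single dose, or 5, 10 and 20 μM) and 50 μM 2-NBDG. Cells washed twice with PBS and lysed in 1% Triton X-100/0.1 M K3PO4 in PBS. Fluorescence read at ex 450/em 535 nm. Means ± SD of three independent experiments, each in triplicate. DMSO vehicle control; insulin positive control.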

3T3-L1 [3] = assay: Induction of glucose uptake in mouse 3T3L1 cells assessed as increase in 2-NBDG uptake at 20 uM after 1 hr by fluorescence method; summary of the method: as §1

Measured: Activity

CNc1ccccc1C(=O)O[C@H]1CC(C)(C)C[C@H]2C3=CC[C@@H]4[C@@]5(C)CC[C@H](O[C@@H]6O[C@H](C(=O)O)[C@@H](O)[C@H](O)[C@H]6O)[C@@](C)(CO)[C@@H]5CC[C@@]4(C)[C@]3(C)C[C@H](O)[C@@]12CO
active: 3T3-L1 [1] | 3T3-L1 [2] Dose-dependent effect | 3T3-L1 [3]

CC1(C)C[C@H](OC(=O)c2ccccc2)[C@]2(CO)[C@@H](O)C[C@]3(C)C(=CC[C@@H]4[C@@]5(C)CC[C@H](O[C@@H]6O[C@H](C(=O)O)[C@@H](O)[C@H](O)[C@H]6O)[C@@](C)(CO)[C@@H]5CC[C@]43C)[C@@H]2C1
active: 3T3-L1 [1] | 3T3-L1 [2] Dose-dependent effect | 3T3-L1 [3]

CC1(C)CC[C@]2(C)[C@@H](O)C[C@]3(C)C(=CC[C@@H]4[C@@]5(C)CC[C@H](O[C@@H]6O[C@H](C(=O)O)[C@@H](O)[C@H](O)[C@H]6O[C@@H]6O[C@H](CO)[C@@H](O)[C@H](O)[C@H]6O)C(C)(C)[C@@H]5CC[C@]43C)[C@@H]2C1
active: 3T3-L1 [1] | 3T3-L1 [2] Dose-dependent effect | 3T3-L1 [3]
